According to ChEMBL document CHEMBL1938291, “Activity of novel quinoxaline-derived chalcones on in vitro glioma cell proliferation” (Eur J Med Chem, 2012):
≈ marks a conversion by molar mass, not a printed value. Calls of active or inactive are those of the source. The calls are words filed in the database; no cut-off is given here.

Key:
C6 [1] = experiment: Cytotoxicity against rat C6 cells after 48 hrs by MTT assay; type: functional, cell-based; conditions: C6, 48 h
In short: (§1)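 MTT viability assay. C6 seeded at 1×10^3 cells/well in DMEM/5% FBS and U-138 MG in DMEM/15% FBS. Exposed to 0.1, 0.5, 1, 5, 10 μg/ml for 24, 48 or 72 h, or to AS605240 at 100 nM, 10 μM or 30 μM for 48 h. Vehicle 0.01% DMSO. Viability given as % of control, mean ± SEM of 3 experiments in triplicate. IC50 as geometric mean with 95% confidence limits.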

[2] = Cytotoxicity against human U138MG cells at 5 ug/ml after 48 hrs by MTT assay; type: functional, U138-MG; in short: as §1
C6 [3] = experiment: Cytotoxicity against rat C6 cells at 5 ug/ml after 48 hrs by MTT assay; type: functional; in short: as §1
[4] = Antiproliferative activity against human U138MG cells at 5 ug/ml after 24 to 72 hrs by hemocytometric analysis; type: functional, U138-MG
In short: (§2)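 Cell-count proliferation assay. U-138 MG seeded at 1×10^4 cells/well in DMEM/15% FBS and C6 at 5×10^3 cells/well in DMEM/5% FBS, grown 24 h. Medium changed, then chalcones (0.1–10 μg/ml) or AS605240 (100 nM, 10 μM, 30 μM) added. Cells washed in Ca/Mg-free PBS, trypsin/EDTA-detached and counted in a Neubauer chamber. Inhibition versus control, mean ± SEM of 3 experiments in triplicate.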

C6 [5] = experiment: Cytotoxicity against rat C6 cells at 0.1 to 0.5 ug/ml after 24 hrs by MTT assay; type: functional, cell-based; in short: as §1
C6 [6] = experiment: Antiproliferative activity against rat C6 cells at 0.1 to 0.5 ug/ml after 48 to 72 hrs by hemocytometric analysis; type: functional, cell-based; in short: as §2
C6 [7] = experiment: Antiproliferative activity against rat C6 cells after 24 to 72 hrs by hemocytometric analysis; type: functional, cell-based; in short: as §2
U138-MG [8] = experiment: Antiproliferative activity against human U138MG cells at 0.1 to 0.5 ug/ml by hemocytometric analysis; type: functional, cell-based; conditions: TDE = time-dependent effect; in short: as §2
C6 [9] = experiment: Cytotoxicity against rat C6 cells at 0.1 to 0.5 ug/ml after 48 to 72 hrs by MTT assay; type: functional, cell-based; in short: as §1
C6 [10] = experiment: Antiproliferative activity against rat C6 cells at 5 ug/ml after 24 to 72 hrs by hemocytometric analysis; type: functional; in short: as §2
C6 [11] = experiment: Cytotoxicity against rat C6 cells at 0.1 to 0.5 ug/ml by MTT assay; type: functional, cell-based; conditions: TDE = time-dependent effect; in short: as §1
U138-MG [12] = experiment: Cytotoxicity against human U138MG cells at 0.1 to 0.5 ug/ml after 48 to 72 hrs by MTT assay; type: functional, cell-based; in short: as §1
U138-MG [13] = experiment: Cytotoxicity against human U138MG cells at 0.1 to 0.5 ug/ml after 24 hrs by MTT assay; type: functional, cell-based; in short: as §1
U138-MG [14] = experiment: Antiproliferative activity against human U138MG cells at 0.1 to 0.5 ug/ml after 24 hrs by hemocytometric analysis; type: functional, cell-based; in short: as §2
C6 [15] = experiment: Antiproliferative activity against rat C6 cells at 0.1 to 0.5 ug/ml after 24 hrs by hemocytometric analysis; type: functional, cell-based; in short: as §2
U138-MG [16] = experiment: Cytotoxicity against human U138MG cells at 0.1 to 0.5 ug/ml by MTT assay; type: functional, cell-based; conditions: TDE = time-dependent effect; in short: as §1
[17] = Antiproliferative activity against human U138MG cells after 24 to 72 hrs by hemocytometric analysis; type: functional, cell-based; conditions: U138-MG; in short: as §2
C6 [18] = experiment: Antiproliferative activity against rat C6 cells at 0.1 to 0.5 ug/ml by hemocytometric analysis; type: functional, cell-based; conditions: TDE = time-dependent effect; in short: as §2
U138-MG [19] = experiment: Antiproliferative activity against human U138MG cells at 0.1 to 0.5 ug/ml after 48 to 72 hrs by hemocytometric analysis; type: functional, cell-based; in short: as §2
C6 [20] = experiment: Cell cycle arrest in rat C6 cells assessed as accumulation at sub-G1/G0 phase at 2.5 ug/ml after 24 hrs by flow cytometric analysis (reference value: 57.9%); type: functional
In short: (§3)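 C6 cells at 3×10^5 per well, in triplicate, given 0.1% DMSO vehicle or 2.5 μg/ml for 6, 12 or 24 h. Ethanol-fixed (70%), stained with propidium iodide/RNase/Triton, 10,000 cells acquired by flow cytometry. Results are relative cell numbers in sub-G1/G1, S and G2/M, from 6 independent experiments.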

C6 [21] = experiment: Cell cycle arrest in rat C6 cells assessed as accumulation at sub-G1/G0 phase after 6 hrs by flow cytometric analysis; type: functional, cell-based; in short: as §3
C6 [22] = experiment: Cell cycle arrest in rat C6 cells assessed as accumulation at sub-G1/G0 phase after 12 hrs by flow cytometric analysis; type: functional, cell-based; in short: as §3
C6 [23] = experiment: Inhibition of PI3Kgamma-mediated Akt activation in rat C6 cells at 5 ug/ml after 30 mins by flow cytometric analysis; type: cell-based
In short: (§4)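 C6 cells (2×10^5/well) grown 24 h in 5% FBS DMEM, then serum-starved 24 h in 0.5% FBS. Treated with 5 μg/ml test compound or 30 μM AS605240 plus 5% FBS stimulus, 15 or 30 min. Cells trypsinized, fixed, permeabilized, stained 30 min with AKT antibody and read by flow cytometry. Controls: unstimulated, and 5% FBS plus 0.01% DMSO.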

C6 [24] = experiment: Inhibition of PI3Kgamma-mediated Akt activation in rat C6 cells at 5 ug/ml after 15 mins by flow cytometric analysis; type: cell-based; in short: as §4
U138-MG [25] = experiment: Cytotoxicity against human U138MG cells at 100 nM after 48 by MTT assay; type: functional, cell-based; in short: as §1
C6 [26] = experiment: Inhibition of PI3Kgamma-mediated Akt activation in rat C6 cells at 30 uM after 15 mins by flow cytometric analysis; type: cell-based; in short: as §4
U138-MG [27] = experiment: Antiproliferative activity against human U138MG cells at 100 nM after 48 by hemocytometric analysis; type: functional, cell-based; in short: as §2
[28] = Growth inhibition of human U138MG cells at 30 uM after 48 by MTT assay; type: functional; conditions: U138-MG, read-out: GI; in short: as §1
C6 [29] = experiment: Antiproliferative activity against rat C6 cells assessed as growth inhibition at 30 uM after 48 hrs by hemocytometric analysis; type: functional; conditions: C6, 48 h, read-out: GI; in short: as §2
C6 [30] = experiment: Antiproliferative activity against rat C6 cells at 100 nM after 48 hrs by hemocytometric analysis; type: functional, cell-based; in short: as §2
[31] = Antiproliferative activity against human U138MG cells assessed as growth inhibition at 30 uM after 48 by hemocytometric analysis; type: functional; conditions: U138-MG, read-out: GI; in short: as §2
C6 [32] = experiment: Growth inhibition of rat C6 cells at 30 uM after 48 hrs by MTT assay; type: functional; conditions: C6, 48 h, read-out: GI; in short: as §1
C6 [33] = experiment: Inhibition of PI3Kgamma-mediated Akt activation in rat C6 cells at 30 uM after 30 mins by flow cytometric analysis; type: cell-based; in short: as §4
C6 [34] = experiment: Cytotoxicity against rat C6 cells at 100 nM after 48 hrs by MTT assay; type: functional, cell-based; in short: as §1
C6 [35] = experiment: Antiproliferative activity against rat C6 cells at 2 ug/ml after 48 hrs by hemocytometric analysis; type: functional; conditions: C6, 48 h
In short: (§5)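 Doxorubicin at 2 μg/mL for 48 h on C6 and U-138 MG cells. Proliferation measured as percentage inhibition.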

[36] = Antiproliferative activity against human U138MG cells at 2 ug/ml after 48 hrs by hemocytometric analysis; type: functional; conditions: U138-MG; in short: as §5

| SMILES | IC50 (C6 [1]) | Imax [2] | Imax (C6 [3]) | Imax [4] | Activity (C6 [5]) | Activity (C6 [6]) | IC50 (C6 [7]) | Activity (U138-MG [8]) | Activity (C6 [9]) | Imax (C6 [10]) | Activity (C6 [11]) | Activity (U138-MG [12]) | Activity (U138-MG [13]) | Activity (U138-MG [14]) | Activity (C6 [15]) | Activity (U138-MG [16]) | IC50 [17] | Activity (C6 [18]) | Activity (U138-MG [19]) | further results |
| --- | --- | --- | --- | --- | --- | --- | --- | --- | --- | --- | --- | --- | --- | --- | --- | --- | --- | --- | --- | --- |
| O=C(/C=C/c1ccc2nccnc2c1)c1ccc(Br)cc1 | 9.19 µg/mL (≈ 27.1 µM) | 16% | 56% |  |  |  |  |  |  |  |  |  |  |  |  |  |  |  |  |  |
| O=C(/C=C/c1ccc2nccnc2c1)c1ccc2c(c1)OCO2 | 8.39 µg/mL (≈ 27.6 µM) | 15% | 55% |  |  |  |  |  |  |  |  |  |  |  |  |  |  |  |  |  |
| COc1ccc(C(=O)/C=C/c2ccc3nccnc3c2)cc1 | 4.42 µg/mL (≈ 15.2 µM) | 34% | 53% | 84% | inactive | Active | 2.19 µg/mL (≈ 7.54 µM) | tde | Active | 90% | tde | Active | inactive | inactive | inactive | tde | 2.67 µg/mL (≈ 9.2 µM) | tde | Active |  |
| O=C(/C=C/c1ccc2nccnc2c1)c1ccc([N+](=O)[O-])cc1 |  | 9% | 26% |  |  |  |  |  |  |  |  |  |  |  |  |  |  |  |  |  |
| COc1ccc(C(=O)/C=C/c2ccc3nccnc3c2)cc1OC | 4.16 µg/mL (≈ 13 µM) | 33% | 51% | 84% | inactive | Active | 1 µg/mL (≈ 3.12 µM) | tde | Active | 82% | tde | Active | inactive | inactive | inactive | tde | 2.29 µg/mL (≈ 7.15 µM) | tde | Active |  |
| COc1ccc(OC)c(C(=O)/C=C/c2ccc3nccnc3c2)c1 | 2.66 µg/mL (≈ 8.3 µM) | 36% | 50% | 87% | inactive | Active | 1.35 µg/mL (≈ 4.21 µM) | tde | Active | 85% | tde | Active | inactive | inactive | inactive | tde | 2.64 µg/mL (≈ 8.24 µM) | tde | Active | Activity (C6 [20]): 66.4%; Activity (C6 [21]): Active; Activity (C6 [22]): Active; inhibition (C6 [23]): 46%; inhibition (C6 [24]): 60% |
| O=C1NC(=O)/C(=C/c2ccc3nccnc3c2)S1 |  |  |  |  |  |  |  |  |  |  |  |  |  |  |  |  |  |  |  | Activity (U138-MG [25]): inactive; inhibition (C6 [26]): 31%; Activity (U138-MG [27]): inactive; inhibition of growth at 30 µM [28]: 10%; inhibition of growth at 30 µM (C6 [29]): 73%; Activity (C6 [30]): inactive; inhibition of growth at 30 µM [31]: 10%; inhibition of growth at 30 µM (C6 [32]): 35%; inhibition (C6 [33]): 41%; Activity (C6 [34]): inactive |
| O=C(/C=C/c1ccc2nccnc2c1)c1ccccc1 | 4.63 µg/mL (≈ 17.8 µM) | 21% | 60% |  |  |  |  |  |  |  |  |  |  |  |  |  |  |  |  |  |
| COc1cccc2c1C(=O)c1c(O)c3c(c(O)c1C2=O)C[C@@](O)(C(=O)CO)C[C@@H]3O[C@H]1C[C@H](N)[C@H](O)[C@H](C)O1 [DOXORUBICIN] |  |  |  |  |  |  |  |  |  |  |  |  |  |  |  |  |  |  |  | inhibition at 2 µg/mL (C6 [35]): 27%; inhibition at 2 µg/mL [36]: 31% |
| COc1ccc(C(=O)/C=C/c2ccc3nccnc3c2)c(OC)c1 | 4.6 µg/mL (≈ 14.4 µM) | 42% | 52% | 86% | inactive | Active | 1.53 µg/mL (≈ 4.78 µM) | tde | Active | 67% | tde | Active | inactive | inactive | inactive | tde | 2.48 µg/mL (≈ 7.74 µM) | tde | Active |  |
